In ChEMBL document CHEMBL3102703, “Chemical constituents from Inonotus obliquus and their biological activities” (J Nat Prod, 2014):

Experiments:
[1] = Hepatoprotective activity in rat WB-F344 cells assessed as inhibition of D-galactosamine-induced toxicity at 10 uM preincubated for 1 hr followed by D-galactosamine challenge measured after 24 hrs by MTT assay relative to control; format: functional
Method in brief: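 WB-F344 rat liver cells, compounds at 10 μM, D-galactosamine injury. Read-out is optical density. Survival is given as % of untreated normal cells. Inhibition (%) = [(OD sample − OD control)/(OD normal − OD control)] × 100. Bicyclol at 10 μM is the positive control. Data are means ± SD: n = 3 for samples, n = 6 for normal and control wells.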

[2] = Hepatoprotective activity against D-galactosamine-induced toxicity in rat WB-F344 cells assessed as cell survival at 10 uM preincubated for 1 hr followed by D-galactosamine challenge measured after 24 hrs by MTT assay relative to normal cell; format: functional; conditions: read-out: Survival
Method in brief: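 WB-F344 cells exposed to D-galactosamine, with test agents at 10 μM and bicyclol at 10 μM as positive control. Readout is optical density (OD). Survival is expressed as % of untreated normal cells. Values are means ± SD, n = 3 (n = 6 for normal and model-control groups).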

KB = assay: Cytotoxicity against human KB cells after 4 days by MTT assay; format: functional, cell-based; conditions: 96 h
[3] = Cytotoxicity against human Bel7402 cells after 4 days by MTT assay; format: functional, cell-based; conditions: Bel-7402, 96 h
[4] = Inhibition of tyrosine kinase (unknown origin) by ELISA; set-up: species or system Homo sapiens
A549 = assay: Cytotoxicity against human A549 cells after 4 days by MTT assay; format: functional, cell-based; conditions: A549, 96 h

| Structure (SMILES) | inhibition at 10 µM [1] [%] | viability at 10 µM [2] [%] | IC50 (KB) [µM] | IC50 [3] [µM] | IC50 [4] [µM] | IC50 (A549) [µM] |
| --- | --- | --- | --- | --- | --- | --- |
| CC(C)=CCC[C@@H](C)[C@H]1CC[C@@]2(C)C3=C(CC[C@]12C)[C@@]1(C)CC[C@H](O)C(C)(C)[C@@H]1CC3 [LANOSTEROL] | 74.8 | 92 | – | – | – | – |
| O=Cc1ccc(O)c(O)c1 [PROTOCATECHUALDEHYDE] | – | – | > 10 | 3.7 | 7.7 | 3.1 |
| COC(=O)c1cc(OC)c2c(c1-c1c(CO)cc(OC)c3c1OCO3)OCO2 [BICYCLOL] | – | 80 | – | – | – | – |
| CC(C)=CCC(O)[C@@H](C)[C@H]1CC[C@@]2(C)C3=C(C(=O)C[C@]12C)[C@@]1(C)CC[C@H](O)C(C)(C)[C@@H]1CC3 (stereo partly drawn) | 81.2 | 94 | – | – | – | – |
| CC(C)c1ccc2c(c1)C(=O)C[C@H]1C(C)(C)CCC[C@@]21C(=O)O | 34.4 | 79 | – | – | – | – |
| CC(C)[C@@H](C)CC[C@@H](C)[C@H]1CC[C@H]2C3=CCC4C[C@@H](O)CC[C@]4(C)[C@H]3CC[C@]12C (stereo partly drawn) | 37.4 | 80 | – | – | – | – |
| CC(C)=C(C)[C@@H]1C[C@H]([C@H]2CC[C@@]3(C)C4=C(CC[C@]23C)[C@@]2(C)CC[C@H](O)C(C)(C)[C@@H]2CC4)C(=O)O1 | 71.9 | 91 | – | – | – | – |
| O=c1[nH]cc(F)c(=O)[nH]1 [FLUOROURACIL] | – | – | 8.1 | 5.5 | – | – |
| CC(=O)/C=C/c1ccc(O)c(O)c1 | – | – | > 10 | 4.7 | – | > 10 |
| CC[C@H](CC[C@@H](C)[C@H]1CC[C@H]2[C@@H]3CCC4=C[C@@H](O)CC[C@]4(C)[C@H]3CC[C@]12C)C(C)C [LAWSARITOL] | 40.6 | 81 | – | – | – | – |
| CC(C)=CCC[C@@H](C(=O)O)[C@H]1CC[C@@]2(C)C3=C(CC[C@]12C)[C@@]1(C)CC[C@H](O)C(C)(C)[C@@H]1CC3 [TRAMETENOLIC ACID] | 75 | 92 | – | – | – | – |
| COc1cc(C(=O)O)ccc1O [VANILLIC ACID] | 56.5 | 86 | – | – | – | – |
| CC(C)[C@@H](C)/C=C/[C@@H](C)[C@H]1CC[C@H]2C3=CC[C@H]4C[C@@H](O)CC[C@]4(C)[C@H]3CC[C@]12C | 43.8 | 82 | – | – | – | – |
| C=C(C)C(=O)CC(O)[C@@H](C)[C@H]1CC[C@@]2(C)C3=C(CC[C@]12C)[C@@]1(C)CC[C@H](O)C(C)(C)[C@@H]1CC3 (stereo partly drawn) | – | – | 9.9 | > 10 | – | > 10 |
| CC(C)=CC[C@@H](O)[C@@H](C)[C@H]1CC[C@@]2(C)C3=C(CC[C@]12C)[C@@]1(C)CC[C@H](O)C(C)(C)[C@@H]1CC3 [INOTODIOL] | 56.3 | 86 | – | – | – | – |
